{
  "source": "paper PMC3678535",
  "about": "(Biochemistry, 2013)",
  "key": {"[1]": {"molecular_target": "T1, iNOS (Mus musculus, UniProt P29477)", "assay": "Ferric difference spectral binding assay", "design": "species or system murine", "procedure,_shortened": "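Murine iNOS (E. coli-expressed, purified), 5 μM, in 100 mM HEPES pH 7.5 with 10 μM H4B, scanned 380–500 nm against a HEPES/H4B blank. […] Test compound titrated at 0.1–1 mM final, additions kept under 5% volume. Ks from Michaelis-Menten fit of concentration vs absorbance difference (local maximum minus minimum).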"}, "[2]": {"molecular_target": "T1, iNOS", "assay": "NO production measured with the Griess reagent, longer incubations", "format": "biochemical, murine", "conditions": "incubations of 1, 2, 6, 12 and 24 hours", "procedure,_shortened": "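Purified murine iNOS (E. coli-expressed), 100 nM, incubated 1, 2, 6, 12 and 24 h with test compound at various concentrations, 100 μM NADPH and 10 μM H4B in 100 mM HEPES, 10% glycerol, pH 7.5. Lactate dehydrogenase added to oxidize leftover NADPH, then Griess reagents added. Nitrite/nitrate read by absorbance at 540 nm.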"}, "[3]": {"molecular_target": "T2, murine iNOS (Mus musculus, UniProt P29477)", "assay": "Inhibition of NO production", "format": "biochemical", "conditions": "10 μM L-arginine, unit printed in cell/text as mM"}, "[4]": {"conditions": "cited from earlier work"}, "[5]": {"molecular_target": "T2, murine iNOS", "assay": "NO production, hemoglobin capture assay", "format": "biochemical"}, "[6]": {"molecular_target": "rat nNOS (Rattus norvegicus, UniProt P29476)", "sequence (P29476 whole entry)": "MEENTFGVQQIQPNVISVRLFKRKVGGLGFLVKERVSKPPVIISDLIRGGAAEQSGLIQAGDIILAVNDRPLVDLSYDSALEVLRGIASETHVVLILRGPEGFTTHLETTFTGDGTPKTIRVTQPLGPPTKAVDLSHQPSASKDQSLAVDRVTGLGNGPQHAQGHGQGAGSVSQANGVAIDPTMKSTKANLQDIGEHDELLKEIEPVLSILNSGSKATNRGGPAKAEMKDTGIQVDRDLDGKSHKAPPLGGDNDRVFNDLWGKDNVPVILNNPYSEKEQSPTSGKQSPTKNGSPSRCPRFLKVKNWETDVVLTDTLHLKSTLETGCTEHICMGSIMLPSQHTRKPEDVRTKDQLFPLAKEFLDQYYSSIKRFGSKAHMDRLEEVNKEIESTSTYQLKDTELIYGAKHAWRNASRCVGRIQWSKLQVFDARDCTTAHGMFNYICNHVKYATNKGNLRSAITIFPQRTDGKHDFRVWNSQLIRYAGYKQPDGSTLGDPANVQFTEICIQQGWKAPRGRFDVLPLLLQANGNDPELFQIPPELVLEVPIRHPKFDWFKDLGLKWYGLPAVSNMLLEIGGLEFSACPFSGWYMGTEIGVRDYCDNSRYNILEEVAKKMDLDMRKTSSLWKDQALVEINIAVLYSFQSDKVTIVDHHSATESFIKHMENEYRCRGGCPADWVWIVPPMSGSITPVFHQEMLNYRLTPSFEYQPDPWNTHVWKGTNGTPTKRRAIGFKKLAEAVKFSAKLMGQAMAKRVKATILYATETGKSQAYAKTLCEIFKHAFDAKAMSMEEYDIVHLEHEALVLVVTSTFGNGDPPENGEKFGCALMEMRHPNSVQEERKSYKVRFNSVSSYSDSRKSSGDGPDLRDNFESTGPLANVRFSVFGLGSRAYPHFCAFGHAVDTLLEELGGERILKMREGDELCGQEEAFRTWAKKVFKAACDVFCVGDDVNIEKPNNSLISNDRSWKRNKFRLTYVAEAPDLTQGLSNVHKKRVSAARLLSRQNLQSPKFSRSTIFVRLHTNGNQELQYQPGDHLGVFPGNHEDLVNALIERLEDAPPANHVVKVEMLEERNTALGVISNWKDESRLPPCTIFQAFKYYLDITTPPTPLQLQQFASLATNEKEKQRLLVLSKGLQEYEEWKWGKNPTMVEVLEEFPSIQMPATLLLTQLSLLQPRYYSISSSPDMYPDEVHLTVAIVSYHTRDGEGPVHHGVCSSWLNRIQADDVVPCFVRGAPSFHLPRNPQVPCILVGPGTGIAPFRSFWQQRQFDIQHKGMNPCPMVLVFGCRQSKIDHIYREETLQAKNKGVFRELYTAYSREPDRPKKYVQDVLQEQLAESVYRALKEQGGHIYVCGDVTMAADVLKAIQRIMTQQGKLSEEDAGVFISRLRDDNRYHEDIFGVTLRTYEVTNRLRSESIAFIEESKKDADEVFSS", "assay": "NO production, hemoglobin capture assay", "format": "biochemical", "conditions": "for Km: NO production, 22 °C, pH 7.5"}, "[7]": {"molecular_target": "T1, iNOS", "assay": "Substrate uncoupling: NADPH consumption versus NO production", "format": "biochemical, murine", "conditions": "20 μM arginine, 20 μM NHA, 100 μM NMOA, 100 μM NHMA"}, "[8]": {"system": "NOS", "conditions": "cited from earlier work"}, "[9]": {"molecular_target": "T1, iNOS", "assay": "One-carbon metabolite of [14C]-NMOA-iNOS reaction", "format": "biochemical, murine", "conditions": "MeOX/FDH conversion, scintillation counting"}, "[10]": {"system": "Methanol oxidase (MeOX)", "conditions": "depending on the O2 concentration; cited from earlier work"}, "[11]": {"conditions": "read-out: Ks (spectral binding constant), imidazole displacement"}},
  "note": "Values joined by “and” are separate entries in the source; they are usually repeats but may differ in a detail not shown here. Equal values may be shown once. Read-outs that look alike come from different tables or passages of the source.",
  "data": [
    {"compound": "CN(CCC[C@H](N)C(=O)O)C(=N)NO", "note": "[MHA, N^δ-methyl- N^ω-hydroxy-L-arginine]", "values": [
      {"measurement": "Kd", "setting": "[1]; read-out: Ks (spectral binding constant), unit printed in cell/text as mM", "result": "> 10", "unit": "mM"},
      {"measurement": "NO production (Griess reagent)", "setting": "[2]", "result": "absence of NO production"},
      {"measurement": "Ki", "setting": "[3]", "result": "> 10", "unit": "mM"}
    ]},
    {"compound": "CCONC(=N)NCCC[C@H](N)C(=O)O", "note": "[NEOA, N^ω-ethoxy-L-arginine]", "values": [
      {"measurement": "Kd", "setting": "[1]; [11]", "result": "0.12 ± 0.013", "unit": "mM"},
      {"measurement": "NO production (Griess reagent)", "setting": "[2]", "result": "absence of NO production"}
    ]},
    {"compound": "N=C(NO)NCCC[C@H](N)C(=O)O", "note": "[NHA, N^ω-hydroxy-L-arginine, reference compound]", "values": [
      {"measurement": "Kd", "setting": "[1]; [11]", "result": "0.029 ± 0.004", "unit": "mM"},
      {"measurement": "pKa", "setting": "[4]", "result": 8.5},
      {"measurement": "kcat", "setting": "[5]", "result": "0.267 ± 0.033", "unit": "s⁻¹"},
      {"measurement": "Km", "setting": "[5]; NO production, 22 °C, pH 7.5", "result": "0.022 ± 0.005", "unit": "mM"},
      {"measurement": "kcat", "setting": "[6]", "result": "0.217 ± 0.067", "unit": "s⁻¹"},
      {"measurement": "Km", "setting": "[6]", "result": "5.7 ± 2.1", "unit": "µM"},
      {"measurement": "NADPH:NO (moles of NADPH consumed per mole of NO formed)", "setting": "[7]", "result": "0.7 ± 0.3"}
    ]},
    {"compound": "CN(O)C(=N)NCCC[C@H](N)C(=O)O", "note": "[NHMA, N^ω-hydroxy-N^ω-methyl-L-arginine]", "values": [
      {"measurement": "Kd", "setting": "[1]; [11]", "result": "0.034 ± 0.004", "unit": "mM"},
      {"measurement": "kcat", "setting": "[5]", "result": "0.015 ± 0.0083", "unit": "s⁻¹"},
      {"measurement": "kcat, times lower compared to NHA", "setting": "[5]", "result": "about 18 times"},
      {"measurement": "Km", "setting": "[5]; NO production, 22 °C, pH 7.5", "result": "0.034 ± 0.006", "unit": "mM"},
      {"measurement": "kcat", "setting": "[6]", "result": "0.0167 ± 0.0033", "unit": "s⁻¹"},
      {"measurement": "kcat, times lower compared to NHA", "setting": "[6]", "result": "~13", "unit": "times"},
      {"measurement": "Km", "setting": "[6]", "result": "2 ± 0.4", "unit": "µM"},
      {"measurement": "NADPH:NO (moles of NADPH consumed per mole of NO formed)", "setting": "[7]", "result": "15 and 15.0 ± 2.7"}
    ]},
    {"compound": "CN=C(N)NCCC[C@H](N)C(=O)O", "note": "[NMA, N^ω-Methyl-L-arginine]", "values": [
      {"measurement": "kinact", "setting": "[8]; inactivator of NOS", "result": 0.07, "unit": "min⁻¹"},
      {"measurement": "KI (inactivation)", "setting": "[8]; read-out: KI (inactivation), inactivator of NOS", "result": 2.7, "unit": "µM"},
      {"measurement": "Ki", "setting": "[8]; read-out: Ki (competitive inhibitor), competitive inhibitor of NOS", "result": 0.2, "unit": "µM"}
    ]},
    {"compound": "CON(C)C(=N)NCCC[C@H](N)C(=O)O", "note": "[NMMA, N^ω-methoxy-N^ω-methyl-L-arginine]", "values": [
      {"measurement": "Kd", "setting": "[1]; [11]", "result": "0.07 ± 0.005", "unit": "mM"},
      {"measurement": "NO production (Griess reagent)", "setting": "[2]", "result": "absence of NO production"}
    ]},
    {"compound": "CONC(=N)NCCC[C@H](N)C(=O)O", "note": "[NMOA, N^ω-methoxy-L-arginine]", "values": [
      {"measurement": "Kd", "setting": "[1]; [11]", "result": "0.122 ± 0.02", "unit": "mM"},
      {"measurement": "kcat", "setting": "[5]", "result": "0.0783 ± 0.0217", "unit": "s⁻¹"},
      {"measurement": "kcat, times lower compared to NHA", "setting": "[5]", "result": "about 4 times"},
      {"measurement": "Km", "setting": "[5]; NO production, 22 °C, pH 7.5", "result": "0.088 ± 0.008", "unit": "mM"},
      {"measurement": "kcat", "setting": "[6]", "result": "0.03 ± 0.0083", "unit": "s⁻¹"},
      {"measurement": "kcat, times lower compared to NHA", "setting": "[6]", "result": "~7", "unit": "times"},
      {"measurement": "Km", "setting": "[6]", "result": "11 ± 2", "unit": "µM"},
      {"measurement": "NADPH:NO (moles of NADPH consumed per mole of NO formed)", "setting": "[7]", "result": "8 and 8.0 ± 1.5"}
    ]},
    {"compound": "[14CH3]ONC(=N)NCCC[C@H](N)C(=O)O", "note": "[[^14C]-NMOA, N^ω-[^14C]-methoxy-L-arginine]", "values": [
      {"measurement": "One-carbon metabolite", "setting": "[9]", "result": "methanol"}
    ]},
    {"compound": "N=C(N)NCCC[C@H](N)C(=O)O", "note": "[arginine, L-arginine, reference compound]", "values": [
      {"measurement": "NADPH:NO (moles of NADPH consumed per mole of NO formed)", "setting": "[7]", "result": 1.5}
    ]},
    {"compound": "CN(CCC[C@H](N)C(=O)O)C(=N)N", "note": "[dMA, N^δ-Methyl-L-arginine]", "values": [
      {"measurement": "Ki", "setting": "[8]; binds weakly to the NOS active site", "result": 1400, "unit": "µM"}
    ]},
    {"compound": "C=O", "note": "[formaldehyde]", "values": [
      {"measurement": "Km", "setting": "[10]", "result": 2500, "unit": "µM"}
    ]},
    {"compound": "c1c[nH]cn1", "note": "[imidazole, reference compound]", "values": [
      {"measurement": "Kd", "setting": "[1]; [11]", "result": "0.12 to 0.15", "unit": "mM"}
    ]},
    {"compound": "CO", "note": "[methanol]", "values": [
      {"measurement": "Km", "setting": "[10]", "result": "~2000", "unit": "µM"}
    ]},
    {"compound": "CC(C)(C)ONC(=N)NCCC[C@H](N)C(=O)O", "note": "[tBOA, N^ω-tert-butyloxy-L-arginine]", "values": [
      {"measurement": "kcat", "setting": "[5]", "result": "0.005 ± 0.0017", "unit": "s⁻¹"},
      {"measurement": "Km", "setting": "[5]; unit printed in cell/text as mM", "result": "2.7 ± 0.8", "unit": "mM"},
      {"measurement": "Ki", "setting": "[3]", "result": "7.4 ± 4.5", "unit": "mM"}
    ]}
  ]
}
